# In article PMC10905692 (ACS Omega, 2024):
# “Also recorded” adds a separate entry of the source.
# How the values were obtained:
# PTP1B [1] = biological target: T1, PTP1B (Homo sapiens, UniProt P18031); assay: Fluorescence quenching measurement of binding affinity; conditions: for n (number of binding sites) / KSV (Stern–Volmer constant): fluorescence quenching; for KSV (Stern–Volmer constant): 0–25 μM inhibitor
# T1 sequence (P18031 1-435): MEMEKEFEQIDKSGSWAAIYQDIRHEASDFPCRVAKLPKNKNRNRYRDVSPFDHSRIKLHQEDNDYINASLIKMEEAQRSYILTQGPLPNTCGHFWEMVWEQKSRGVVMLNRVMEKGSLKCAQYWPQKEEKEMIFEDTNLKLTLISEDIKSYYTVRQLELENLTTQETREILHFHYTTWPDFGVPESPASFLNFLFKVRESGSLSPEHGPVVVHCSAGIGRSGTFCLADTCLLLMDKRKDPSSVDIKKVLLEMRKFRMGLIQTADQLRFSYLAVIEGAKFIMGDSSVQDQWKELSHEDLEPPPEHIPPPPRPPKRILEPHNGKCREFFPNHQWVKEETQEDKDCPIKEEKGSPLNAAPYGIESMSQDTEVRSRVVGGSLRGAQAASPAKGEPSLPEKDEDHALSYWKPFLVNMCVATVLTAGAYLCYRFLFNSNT
# Summary of the method: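 Intrinsic fluorescence quenching of human recombinant PTP1B, at the enzyme level of the activity assays, in assay buffer. Test compound was added at 0, 1.6, 3.2, 6.2, 12.5 and 25 μM. Emission spectra were recorded over 300–400 nm with 250 nm excitation and 2 nm slits. KSV was obtained by Stern–Volmer analysis; binding constant KA and number of sites n from eqs 9–10.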
# PTP1B [2] = biological target: T1, PTP1B; assay: PTP1B inhibitory assay; assay type: biochemical
# PTP1B [3] = biological target: T1, PTP1B; assay: Enzyme kinetic assay; assay type: biochemical; conditions: for kinetic mode: Lineweaver–Burk plots; for KIS: inhibition constant for enzyme–substrate complex
# Summary of the method: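 Human recombinant PTP1B in Tris-HCl pH 7.5 buffer (25 mM Tris, 1 mM EDTA, 2 mM 2-mercaptoethanol, 1 mM dithiothreitol); test compounds dissolved in DMSO. Steady-state rates were taken across varied inhibitor and substrate concentrations and analysed by Lineweaver–Burk and Dixon plots. KI and KIS came from secondary plots of slopes or 1/Vmax intercepts vs inhibitor concentration (eqs 2–4). Reversibility was judged from activity vs enzyme concentration at several inhibitor levels.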
# PTP1B [4] = biological target: T1, PTP1B; assay: Time-dependent assays and progress curves; assay type: biochemical
# Summary of the method: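 PTP1B was preincubated with test compound for 0, 5, 10, 15, 30, 45, 60 or 75 min (0.2 μM), then residual activity was read. Progress curves were recorded at actual substrate concentration across several inhibitor concentrations by absorbance at 405 nm, […] the ~10 min lag. vi, vs, kobs and Ki app were fitted with eqs 5–8. kobs was plotted against inhibitor concentration to give k3 and k4.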
# [5] = Ki (inhibition constant), estimated using Dixon plots
# [6] = KI, inhibition constant for free enzyme, secondary plots
Kd (PTP1B [1]) [µM],n (number of binding sites) (PTP1B [1]),KSV (Stern–Volmer constant) (PTP1B [1]),IC50 (PTP1B [2]) [µM],fold effective vs mother compound (PTP1B [2]; pyran compound 5 vs 6) [fold],Ki (PTP1B [3]; [5]) [µM],kinetic mode (PTP1B [3]),fold better inhibition than mother skeleton (PTP1B [2]; glycosides 11 vs 6 and 13 vs 8) [fold],Ki (PTP1B [3]; [6]) [µM],KIS (PTP1B [3]; secondary plots) [µM],Ki (PTP1B [4]) [µM],"k3 (PTP1B [4]; slow-binding, progress curves) [μM^–1 min^–1]","k4 (PTP1B [4]; slow-binding, progress curves) [min^–1]",fold more effective (inhibition activity) (PTP1B [2]; trans 1 vs cis 2) [fold],reversibility of the inhibitor to the enzyme (PTP1B [3]; initial velocity plots at different inhibitor concentrations),SMILES,"time-dependent inhibition type (PTP1B [4]; preincubation 0–75 min, kobs vs inhibitor concentration linear)"
1110,1.20,0.0132 × 10^5 L·mol^–1,3.07 ± 0.2,9,3.46,noncompetitive inhibitor,–,–,–,–,–,–,–,–,"CC1(C)C=Cc2c(cc(O)c3c2O[C@H](c2ccc(O)cc2)[C@@H](O)C3=O)O1 [Compound 5, yukovanol]",–
22.1,0.97,0.3803 × 10^5 L·mol^–1,0.22 ± 0.3,–,0.18,mixed type I,27,0.18,0.80,–,–,–,–,–,"O=c1cc(-c2ccc(O)cc2)oc2cc(O[C@@H]3O[C@H](CO)[C@@H](O)[C@H](O)[C@H]3O)cc(O)c12 [Compound 13, apigenin-7-O-β-D-glucopyranoside]",–
370,1.16,0.0304 × 10^5 L·mol^–1,2.24 ± 0.5,–,1.04,competitive inhibitors,–,–,–,–,–,–,–,–,"CC1(C)C=Cc2c(cc(O)c3c2O[C@H](c2ccccc2)[C@H](O)C3=O)O1 [Compound 2, (2R,3S)-3,5-dihydroxy-8,8-dimethyl-2-phenyl-2,3-dihydro-4H,8H-pyrano[2,3-f]chromen-4-one]",–
10000,0.79,0.0002 × 10^5 L·mol^–1,35.4 ± 0.7,–,34.7,noncompetitive,–,–,–,–,–,–,–,–,"O=C1c2c(O)cc(O)cc2O[C@H](c2ccc(O)cc2)[C@H]1O [Compound 6, dihydrokaempferol]",–
72.5,0.93,0.0569 × 10^5 L·mol^–1,1.19 ± 0.3,–,0.45,competitive,–,–,–,–,–,–,–,–,"CC1(C)C=Cc2c(cc(O)c3c(=O)cc(-c4ccc(O)cc4)oc23)O1 [Compound 7, atalantoflavone]",–
769,1.02,0.0056 × 10^5 L·mol^–1,5.99 ± 0.5,–,2.9,competitive,–,–,–,–,–,–,–,–,"O=c1cc(-c2ccc(O)cc2)oc2cc(O)cc(O)c12 [Compound 8, apigenin]",–

SMILES,Kd (PTP1B [1]) [µM],n (number of binding sites) (PTP1B [1]),KSV (Stern–Volmer constant) (PTP1B [1]),IC50 (PTP1B [2]) [µM],fold effective vs mother compound (PTP1B [2]; pyran compound 5 vs 6) [fold],Ki (PTP1B [3]; [5]) [µM],kinetic mode (PTP1B [3]),fold better inhibition than mother skeleton (PTP1B [2]; glycosides 11 vs 6 and 13 vs 8) [fold],Ki (PTP1B [3]; [6]) [µM],KIS (PTP1B [3]; secondary plots) [µM],Ki (PTP1B [4]) [µM],"k3 (PTP1B [4]; slow-binding, progress curves) [μM^–1 min^–1]","k4 (PTP1B [4]; slow-binding, progress curves) [min^–1]",fold more effective (inhibition activity) (PTP1B [2]; trans 1 vs cis 2) [fold],reversibility of the inhibitor to the enzyme (PTP1B [3]; initial velocity plots at different inhibitor concentrations),"time-dependent inhibition type (PTP1B [4]; preincubation 0–75 min, kobs vs inhibitor concentration linear)"
"O=c1cc(-c2ccc(O)cc2O)oc2cc(O)cc(O)c12 [Compound 10, norartocarpetin]",833,1.06,0.0124 × 10^5 L·mol^–1,3.39 ± 0.2,–,2.71,mixed-type inhibitions; also recorded: mixed type I,–,2.68,5.23,–,–,–,–,–,–
"CC1(C)C=Cc2c(cc(O)c3c2O[C@H](c2ccccc2)[C@@H](O)C3=O)O1 [Compound 1, (2R,3R)-3,5-dihydroxy-8,8-dimethyl-2-phenyl-2,3-dihydro-4H,8H-pyrano[2,3-f]chromen-4-one]",27.8,1.09,0.4375 × 10^5 L·mol^–1,–,–,0.07,competitive mode; also recorded: competitive inhibitors,–,–,–,0.0641,0.2262,0.0145,13,typical reversibility,simple slow-binding inhibitor; also recorded: slow binding mode; also recorded: slow binding characteristics
